For 24 compounds, caspase activation and AC50 results are on record in PubChem BioAssay AID488898 (Broad Institute, 2010).

Results filed as inconclusive are left out. Activity calls are given as the source filed them.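 How the source made its calls: active means fitted half-maximal caspase rise reached at or below ten times the top valid dose; inconclusive means flat fit between 30 and 70 percent, or poor fit; inactive means the rest.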

As a reminder, the AC50 is the concentration at which the activity in the assay is half-maximal.

The nature of assay [1]: apoptosis induction, Bax/Bak-deficient fibroblasts – cell-based, mouse embryonic fibroblasts, dry powder, counter-screen for Bcl2-A1 inhibitor project, dose response (AID 488898). The settings on record: Bax/Bak-/- MEF caspase activation, CaspaseGlo luminescence, 3 h. In short, it runs like this: (§1)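 Material – Bax/Bak-null mouse embryonic fibroblasts · Input – 2500 cells/well · Doses – compound added to cells by pin transfer · Times – 3 h compound exposure (37 °C), then 1 h RT detection · Technique – Caspase-Glo luminescence for caspase activity · Read-out basis – caspase activation, flagging off-target or general toxicity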

Assay [2] deals with Bax/Bak-/- MEF caspase activation, CaspaseGlo luminescence, 3 h. The description is as above. In short, it runs like this: as §1

Take `CC(=O)N[C@H]1[C@H](O[C@H]2CC[C@@]3(C)C(CC[C@]4(C)C3CC=C3[C@@H]5CC(C)(C)CC[C@]5(C(=O)OC5OCC(O)C(O)C5O)C(O)C[C@]34C)C2(C)C)O[C@H](COC2OCC(O)C(OC3OCC(O)C(O)C3O)C2O)[C@@H](O[C@@H]2O[C@@H](C)[C@H](O)[C@@H](O)[C@H]2O[C@@H]2O[C@@H](C)[C@H](O)[C@@H](O)[C@H]2O)[C@@H]1O` (some centres undefined): the caspase activation in assay [1] (at 135 µM (top of the series)) was -0.158% (inactive).
Turning to `COc1cc(/C=C(/C#N)c2nc3ccccc3[nH]2)ccc1OCC(=O)Nc1ccccc1C(C)C`, the caspase activation in assay [1] (at 150 µM (top of the series)) is 1.27% (inactive).
On the same count and under the same terms, to `C/C1=C/C(=O)O[C@@H]2C[C@@H](CC[C@H](C)/C=C\CC1)O[C@@](O)(C1CSC(=O)N1)C2` (some centres undefined) belongs 1.16% (inactive).
As to `Cc1cccc(NC(=O)/C(C#N)=C/c2cn(CC(=O)NCc3ccco3)c3ccccc23)c1`, the AC50 in assay [2] is 4.78 µM.
As to `O=C(CCl)N=c1sccn1Cc1ccccc1Cl`, the caspase activation in assay [1] (at 150 µM (top of the series)) is 0.854% (inactive).
Still for that read-out and setting: in the case of `Cc1cccc(CS(=O)(=O)c2ncc(Cl)c(C(=O)Nc3nnc(C(C)C)s3)n2)c1` it was -0.163% (inactive); in that of `Cc1ccc(Sc2c([N+](=O)[O-])c(=O)n(C)c3ccccc23)cc1`, 1% (inactive).
On the same count and under the same terms, in the case of `Cc1c(CCOC(=O)c2ccc(N3CCOCC3)c([N+](=O)[O-])c2)sc[n+]1CC#N` it was 0.688% (inactive).
With `Cn1c(=NC(=O)CCl)sc2ccccc21`, the caspase activation in assay [1] (at 150 µM (top of the series)) was 0.685% (inactive).
On to `COc1ccc(N(C(=O)CCl)C(C(=O)NCCc2ccccc2)c2cccs2)cc1Cl` (centres undefined), for which the concentration at half-maximal activity (AC50) in assay [2] is 24.9 µM.
In the case of `Cc1ccc(CS(=O)(=O)c2ncc(Cl)c(C(=O)Nc3nnc(C(C)C)s3)n2)cc1`, the caspase activation in assay [1] (at 150 µM (top of the series)) is -0.479% (inactive).
On the same count and under the same terms, in the case of `C=C1[C@@H](C)[C@H]2[C@H](Cc3ccccc3)NC(=O)[C@]23[C@H](OC(C)=O)/C=C/[C@](C)(O)C(=O)[C@@H](C)C/C=C/[C@H]3[C@@H]1O` it was 0.127% (inactive); in that of `CCOC(=O)CSC1=N/C(=C/c2ccc(-n3cncn3)cc2)C(=O)N1C(C)=O`, -0.0192% (inactive); in that of `CCc1cc2c(=O)c(-c3cnn(-c4ccccc4)c3)c(C)oc2cc1OCC(=O)Nc1cccc(C)c1`, 0.45% (inactive).
Still for that read-out and setting: in the case of `CC(=O)OC(C)(C)/C=C/C(=O)[C@](C)(O)C1[C@H](O)C[C@@]2(C)C3CC=C4C(C[C@H](O)C(=O)C4(C)C)[C@]3(C)C(=O)C[C@]12C` (some centres undefined) it was 0.556% (inactive).
The same measure, in the same setting: in the case of `COc1cccc(C(=O)C(C#N)=C(SC)SC)c1` it was 0.208% (inactive).
Regarding `Cc1c(C=O)c(C=O)c(C)n1Cc1ccccc1`, the caspase activation in assay [1] (at 150 µM (top of the series)) is 1.17% (inactive).
On the same count and under the same terms, to `CCSc1nnc(NC(=O)c2nc(S(=O)(=O)Cc3ccc(F)cc3)ncc2Cl)s1` belongs -0.717% (inactive).
In the case of `Nc1nc(F)nc2c1ncn2[C@@H]1O[C@H](CO)[C@@H](O)[C@H]1O`, in assay [1] (at 150 µM (top of the series)), the caspase activation was -0.0553% (inactive).
As to `O=C(Oc1cccc(/C=N/Nc2nc(Nc3ccccc3)nc(N3CCOCC3)n2)c1)c1ccco1`, in assay [1] (at 150 µM (top of the series)), the caspase activation was 0.146% (inactive).
On to `CCc1nnc(NC(=O)c2nc(S(=O)(=O)Cc3ccccc3)ncc2Cl)s1`, for which, in assay [1] (at 150 µM (top of the series)), the caspase activation was -0.106% (inactive).
Turning to `CC(C)(C)n1nc(-c2ccc(Cl)cc2)c2c(N)ncnc21`, in assay [1] (at 150 µM (top of the series)), the caspase activation was 2.79% (inactive).
Still for that read-out and setting: to `C=C1[C@@H](C)[C@H]2[C@H](Cc3ccccc3)NC(=O)[C@]23OC(=O)/C=C\[C@H](O)CCC[C@@H](C)C/C=C/[C@H]3[C@@H]1O` belongs 0.116% (inactive).
Regarding `Cc1cc(C(=O)CCl)c(C)n1CCc1ccc(Cl)cc1`, the AC50 in assay [2] was 13.3 µM.
